Laboratory results from ChEMBL document CHEMBL1155725, “Antimicrobial cuparene-type sesquiterpenes, enokipodins C and D, from a mycelial culture of Flammulina velutipes” (2001).
Active and inactive are the calls of the source. No cut-off for these calls is given here.

Key:
Staphylococcus aureus [1] = experiment: Antimicrobial activity against Staphylococcus aureus AHU1142 at 25 ug/8 mm disk after 18 hrs by paper disk method; format: functional
Method in brief: (§1)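 Disk diffusion: 25 or 50 µg sample in acetone (20 µL) on air-dried 8 mm paper disk, placed on agar seeded with organism; plates held overnight at 4 °C for diffusion, then 37 °C for 18 h. Read-out: diameter of clear inhibition zone; triplicate.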

Escherichia coli [2] = experiment: Antimicrobial activity against Escherichia coli AHU1714 at 50 ug/8 mm disk after 18 hrs by paper disk method; format: functional; method in brief: as §1
Escherichia coli [3] = experiment: Antimicrobial activity against Escherichia coli AHU1714 at 25 ug/8 mm disk after 18 hrs by paper disk method; format: functional; method in brief: as §1
Staphylococcus aureus [4] = experiment: Antimicrobial activity against Staphylococcus aureus AHU1142 at 50 ug/8 mm disk after 18 hrs by paper disk method; format: functional; method in brief: as §1
Bacillus subtilis [5] = experiment: Antimicrobial activity against Bacillus subtilis LMA0011 at 25 ug/8 mm disk after 18 hrs by paper disk method; format: functional; method in brief: as §1
Cladosporium herbarum = experiment: Antifungal activity against Cladosporium herbarum AHU9262 after 3 days by TLC plate assay; format: functional, organism-based
Method in brief: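 TLC bioautography: EtOAc extract of culture filtrate (equivalent to 0.25 mL medium) developed in CHCl3–MeOH 25:1, sprayed with C. herbarum spore suspension, incubated 25 °C under humid conditions for 3 days; inhibitory zones matched to UV 254 nm spots.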

Bacillus subtilis [6] = experiment: Antimicrobial activity against Bacillus subtilis LMA0011 at 50 ug/8 mm disk after 18 hrs by paper disk method; format: functional; method in brief: as §1
Pseudomonas fluorescens [7] = experiment: Antimicrobial activity against Pseudomonas fluorescens AHU1719 at 50 ug/8 mm disk after 18 hrs by paper disk method; format: functional; method in brief: as §1
Pseudomonas fluorescens [8] = experiment: Antimicrobial activity against Pseudomonas fluorescens AHU1719 at 25 ug/8 mm disk after 18 hrs by paper disk method; format: functional; method in brief: as §1
Bacillus subtilis [9] = experiment: Antimicrobial activity against Bacillus subtilis LMA0011 at 12.5 ug/8 mm disk after 18 hrs by paper disk method; format: functional
Method in brief: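 Positive-control disk diffusion: pentachlorophenol 12.5 µg on 8 mm paper disk on seeded agar; overnight at 4 °C, then 37 °C for 18 h; clear inhibition-zone diameter measured; triplicate.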

## CC1=CC(=O)C([C@@]2(C)CCC(=O)C2(C)C)=CC1=O [ENOKIPODIN B]
Staphylococcus aureus [1]
  inhibition zone (IZ): 0 mm
Escherichia coli [2]
  inhibition zone (IZ): 0 mm
Escherichia coli [3]
  inhibition zone (IZ): 0 mm
Staphylococcus aureus [4]
  inhibition zone (IZ): 14 mm
Bacillus subtilis [5]
  inhibition zone (IZ): 17 mm
Cladosporium herbarum
  Activity: Active
Bacillus subtilis [6]
  inhibition zone (IZ): 21 mm

## CC1=CC(=O)C([C@@]2(C)[C@H](O)CC(=O)C2(C)C)=CC1=O [ENOKIPODIN D]
Staphylococcus aureus [1]
  inhibition zone (IZ): 0 mm
Escherichia coli [2]
  inhibition zone (IZ): 0 mm
Escherichia coli [3]
  inhibition zone (IZ): 0 mm
Staphylococcus aureus [4]
  inhibition zone (IZ): 11.6 mm
Bacillus subtilis [5]
  inhibition zone (IZ): 11 mm
Cladosporium herbarum
  Activity: Active
Bacillus subtilis [6]
  inhibition zone (IZ): 16 mm

## Cc1cc2c(cc1O)[C@@]1(C)[C@H](O)C[C@@](O)(O2)C1(C)C [ENOKIPODIN C]
Staphylococcus aureus [1]
  inhibition zone (IZ): 18 mm
Escherichia coli [2]
  inhibition zone (IZ): 0 mm
Escherichia coli [3]
  inhibition zone (IZ): 0 mm
Pseudomonas fluorescens [7]
  inhibition zone (IZ): 0 mm
Pseudomonas fluorescens [8]
  inhibition zone (IZ): 0 mm
Staphylococcus aureus [4]
  inhibition zone (IZ): 21.2 mm
Bacillus subtilis [5]
  inhibition zone (IZ): 20 mm
Cladosporium herbarum
  Activity: Active
Bacillus subtilis [6]
  inhibition zone (IZ): 26 mm

## Cc1cc2c(cc1O)[C@@]1(C)CC[C@@](O)(O2)C1(C)C [ENOKIPODIN A]
Staphylococcus aureus [1]
  inhibition zone (IZ): 19.2 mm
Escherichia coli [2]
  inhibition zone (IZ): 0 mm
Escherichia coli [3]
  inhibition zone (IZ): 0 mm
Pseudomonas fluorescens [7]
  inhibition zone (IZ): 0 mm
Pseudomonas fluorescens [8]
  inhibition zone (IZ): 0 mm
Staphylococcus aureus [4]
  inhibition zone (IZ): 25.2 mm
Bacillus subtilis [5]
  inhibition zone (IZ): 28 mm
Cladosporium herbarum
  Activity: Active
Bacillus subtilis [6]
  inhibition zone (IZ): 32.6 mm

## Oc1c(Cl)c(Cl)c(Cl)c(Cl)c1Cl [PENTACHLOROPHENOL]
Bacillus subtilis [5]
  inhibition zone (IZ): 31 mm
Bacillus subtilis [9]
  inhibition zone (IZ): 26.6 mm
